Rows were chosen to be rich in hits. Some 0.69% of all compounds tested hit in one or more screens of this group.
CatS inh: inhibitors of human cathepsin S; P25774; inhibition, %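 (tested at 5 µM per compound within 10-compound mixtures)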; 62,000 tested, 0.06% active; recombinant cathepsin S, AMC dipeptide fluorescence, pooled mixtures; in the data active = inhibition above about 32%, passing the limit was not always enough; inconclusive = no clear call, values can overlap the other calls;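 also: 0% = enzyme without compound and 100% = blank without enzyme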
Target sequence (P25774 115-331 limits assumed): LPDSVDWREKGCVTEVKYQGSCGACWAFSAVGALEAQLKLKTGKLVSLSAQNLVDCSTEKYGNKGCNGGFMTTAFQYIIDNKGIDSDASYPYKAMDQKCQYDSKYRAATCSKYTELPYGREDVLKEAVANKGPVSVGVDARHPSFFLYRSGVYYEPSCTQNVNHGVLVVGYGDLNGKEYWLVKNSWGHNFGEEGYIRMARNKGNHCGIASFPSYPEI
CatB mixtures: human cathepsin B inhibition by mixtures | Purified cathepsin B, AMC dipeptide fluorescence, compound mixtures | inhibition, %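 (ten-compound pools at 5 µM per compound and 50 µM total)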 | 62,000 tested, 0.06% active | AID 488; in the data active = inhibition above about 22%, passing the limit was not always enough; inconclusive = no clear call, values can overlap the other calls;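 also: 0% = enzyme without compound and 100% = no enzyme blank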
AP complement: orthogonal test for alternative complement pathway inhibitors | Human serum alternative complement pathway, LPS-coated ELISA, C3 deposition; tested in compound mixtures | inhibition, % at 5 µM | 62,000 tested, 0.08% active;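 active = inhibition above 30% in each of the two pooled mixtures holding the compound, so the lower value exceeds 30%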;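 also: 0% = serum in Mg-EGTA without compound and 100% = EDTA serum blank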
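Medium: diluted human serum in Mg2+-EGTA GVB++. Assay system: human serum complement alternative pathway, C3 deposition onto LPS. Also added: Plate-bound LPS. Technique: Anti-C3 ELISA, OD 450 nm. Measure: percent inhibition. Incubation: 1 h at 37 °C. Dosing: 5 µM each compound, pools of ten, 50 µM per pool.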
CatL block: inhibitors of human cathepsin L; P07711; AID 460; 58,000 tested, 0.17% active; inhibition, %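 (tested at 10 µM)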; purified cathepsin L, fluorogenic substrate, fluorescence; in the data active = inhibition above about 45%;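 also: 0% = enzyme with no compound and 100% = no enzyme blank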
Target sequence (P07711 114-288 limits assumed): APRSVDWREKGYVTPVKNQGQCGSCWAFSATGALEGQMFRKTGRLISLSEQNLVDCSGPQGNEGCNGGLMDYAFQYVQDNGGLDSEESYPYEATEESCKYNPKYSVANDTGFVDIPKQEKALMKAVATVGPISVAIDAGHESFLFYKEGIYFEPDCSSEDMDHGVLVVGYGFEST
Target sequence (P07711 292-333 limits assumed): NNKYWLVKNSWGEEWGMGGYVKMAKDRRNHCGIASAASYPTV
CatB inh: blocks human cathepsin B protease activity; P07858; purified cathepsin B, fluorogenic substrate, fluorescence; inhibition, %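 (tested at 10 µM)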; 63,000 tested, 0.1% active; AID 453; in the data active = inhibition above about 21%;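 also: 0% = enzyme with no compound and 100% = no enzyme blank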
Hsp90 block: displaces geldanamycin probe from tumor Hsp90; inhibition, % at 30 µM; 64,000 tested, 0.35% active; NCI-N417 lysate Hsp90, Cy3B-geldanamycin FP displacement; AID 429; P07900;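 active = inhibition above 50%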;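 also: 0% = tracer plus lysate wells and 100% = tracer alone without lysate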
* = called active by the depositor; ? = inconclusive; . = not tested or not shown; ! = a repeat was not active.

SMILES | CatS inh | CatB mixtures | AP complement | CatL block | CatB inh | Hsp90 block
Cc1ccc(S(=O)(=O)NC(CC(=O)N2CCc3ccccc32)c2ccco2)cc1 (configuration not stated) | 10 | 6 | 11 | 26 | 1 | -7
Nc1nonc1N1CCCCC1 | 6 | 2 | -1 | 4 | 3 | 72*
C=CCn1c(SCC(N)=O)nnc1-c1ccccc1O | 22 | 8 | 4 | -1 | 1 | 0
COc1ccc(-n2c(Cc3cccn3C)nnc2SCC(=O)NCc2ccc(F)cc2)cc1 | 13 | 3 | -1 | 5 | 7 | 0
Cc1ccc(OC(=O)C(F)(F)F)c2c1NCCC2 | -8 | 1 | 35* | -8 | -3 | -1
CCOc1ccc(/C(O)=C2/C(=O)C(=O)N(CCCn3ccnc3)C2c2cccs2)cc1Cl (configuration not stated) | -4 | -4 | 21 | 11 | -2 | -9
Oc1ccc(C=Nc2ccc3ncccc3c2)c(O)c1 | . | . | . | 4 | 14 | 76*
Oc1ccc(-c2onc(C(F)(F)F)c2-c2cscn2)c(O)c1 | -11 | 1 | 13 | 7 | 0 | 65*
O=C(c1ccc2ccccc2c1)N1CCN(c2ccc(O)cc2)CC1 | 13 | 2 | 1 | 1 | 5 | 92*
COc1cc(S(=O)(=O)N2CCOCC2)ccc1NC(=O)c1cc2c(s1)CCC2 | -4 | 4 | 17 | 0 | 2 | .
CC(=C1C(=O)c2ccccc2C1=O)N1CCC(C(N)=O)(N2CCCCC2)CC1 | -2 | 3 | 4 | -3 | 4 | -6
COc1ccccc1-c1cc(C(F)(F)F)nc(N2CCN(c3ccccc3)CC2)n1 | -9 | 0 | 6 | 105* | 5 | .
CCC(C)NCCNc1cc(OC)cc2cccnc12 (configuration not stated) | . | . | . | . | . | 127*
NC[C@@H]1O[C@H](C23CC4CC(CC(C4)C2)C3)Cc2c1ccc(O)c2O | . | . | . | . | . | 78*
Oc1ccc(N=Cc2ccc(O)c(O)c2)cc1 | -5 | 5 | 19 | -7 | 0 | 93*
O=C(O)c1ccccc1C(=O)NCc1ccc(F)cc1 | 2 | -1 | -4 | 12 | 21* | -5
CCn1cc(C(=O)NCc2ccccn2)c(=O)c2cc(S(=O)(=O)N3CCCCC3)ccc21 | -1 | 1 | 11 | 1 | 2 | 65*
Cn1c(CNc2ccc(Cl)cc2)nc2ccccc21 | -3 | 6 | -6 | -1 | 2 | -5
C=CCOc1cccc(C2c3c(oc4ccc(F)cc4c3=O)C(=O)N2CCCN2CCOCC2)c1 (configuration not stated) | -3 | 5 | 34* | -1 | 2 | -3
O=C(Nc1ccccc1)C1CC2CCCC(C1)C2=O (configuration not stated) | 3 | 0 | 0 | 10 | 5 | 0
COc1ccccc1C(=O)Oc1cc(N)n(S(=O)(=O)c2ccc(C)cc2)n1 | -5 | 18 | 10 | -4 | 12 | 2
CCC1(C)C2(C#N)C(N)=NC(OC)(OC)C12C#N (configuration not stated) | 3 | 2 | 32* | 8 | 4 | .
Oc1ccc(C2CNCCc3c2cc(O)c(O)c3Cl)cc1 (configuration not stated) | . | . | . | . | . | 75*
Cn1c(=O)c(NCCO)c2c3c(cccc31)C(=O)c1ccccc1-2 | -2 | 4 | 6 | . | 3 | 135*
O=[N+]([O-])c1ccc(CSc2ncnc3c2ncn3[C@@H]2O[C@H](CO)[C@H](O)C2O)cc1 (some centres not stated) | . | . | . | . | . | -1
SMILES | CatS inh | CatB mixtures | AP complement | CatL block | CatB inh | Hsp90 block
CN(C)c1nc(N2CCCCC2)nc(N2CCCCC2)n1 | -5 | 2 | 21 | -14 | -6 | 2
CCCCCCCCS(=O)(=O)Nc1cc(OC)cc2cccnc12 | . | . | . | . | . | 2
Cc1ccc(C(=O)COC(=O)CNC(=O)c2ccco2)cc1 | 8 | 0 | 2 | 10 | 6 | 2
Oc1cc2c(c(Cl)c1O)CCNCC2c1ccccc1 (configuration not stated) | . | . | . | . | . | 82*
COc1ccc(/C(O)=C2/C(=O)C(=O)N(CCCN(C)C)C2c2cccnc2)cc1 (configuration not stated) | 18 | 10 | 4 | -5 | 2 | -1
COc1ccc(N(CC(=O)NCc2cccc(OC)c2)S(=O)(=O)c2c(C)noc2C)cc1 | 3 | -1 | 11 | 5 | 4 | 0
COc1ccc2c(c1)[nH]c1c(C=Cc3ccccc3)nccc12 | . | . | . | . | . | -7
CCn1c(SCC(=O)c2ccc(O)c(O)c2)nnc1-c1ccccc1OC | 10 | 5 | -5 | 3 | 10 | 67*
N#Cc1c(N)oc(-c2ccco2)c1-c1ccco1 | -1 | 5 | 12 | -8 | -5 | -4
COc1ccc(S(=O)(=O)N2CCCN(CC(=O)Nc3ccc4c(c3)OCO4)CC2)cc1 | 18 | 7 | 3 | 2 | 8 | 0
CCOC(=O)C1CCN(c2c(NC3CCCc4ccccc43)c(=O)c2=O)CC1 (configuration not stated) | -6 | -7 | 7 | 14 | -2 | 1
CCC(NC(C)C)C(O)c1ccc(O)c(O)c1 (configuration not stated) | -3 | 4 | 7 | 7 | 7 | 59*!
CC1CN(Cc2nc3c(c(=O)n(C)c(=O)n3C)n2Cc2ccc(Cl)cc2)CC(C)O1 (configuration not stated) | 12 | 4 | 11 | 14 | 3 | -1
Cn1cccc1Cc1nnc(SCC(=O)NCC2CCCO2)n1-c1ccc(F)cc1 (configuration not stated) | 23 | 8 | 12 | 46* | 1 | -4
O=C(CS(=O)CC(=O)N(CC(=O)NC1CCCC1)C1CCCC1)Nc1ccc(F)cc1 (configuration not stated) | -30 | -11 | 3 | -5 | -1 | 1
Oc1ccc(O)cc1 | . | . | . | . | . | -2
CC(C)Oc1ccc(/C(O)=C2/C(=O)C(=O)N(CCCN3CCOCC3)C2c2ccncc2)cc1 (configuration not stated) | 9 | 0 | 20 | . | 1 | 0
Cc1cccc(NC(=O)CCN2CCOCC2)c1 | 2 | 2 | 38* | 5 | 3 | -2
O=C(O)c1ccc(Cl)c(NC(=O)C2CCCN2S(=O)(=O)c2cccc3nsnc23)c1 (configuration not stated) | . | . | . | . | . | -4
CCn1c(CSc2nc3ccccc3n2C)nc2ccccc21 | 4 | -10 | 0 | 9 | -1 | 2
CCc1cc(-c2[nH]ncc2-c2ccc3c(c2)OCO3)c(O)cc1O | 7 | 0 | -14 | -3 | 3 | 96*
CCOc1ccc(NC2=NC(C(=O)NCc3ccccc3)CC(=O)N2)cc1 (configuration not stated) | 8 | -4 | -8 | 55* | -6 | 4
O=C(Nc1ccc(Nc2ccccc2)cc1)C1CC1 | -6 | -8 | 15 | 7 | 22* | 47
COc1ccc(C2CC(=O)C3=C(C2)Nc2ncnn2C3c2ccccc2C)cc1 (configuration not stated) | 10 | 5 | 12 | 23 | -3 | -4
C=CCn1c(SCC(=O)c2ccc(O)c(O)c2)nnc1-c1ccccc1OC | 1 | -1 | 11 | -9 | 2 | 71*
O=P(c1ccccc1)(c1ccccc1)C(c1ccco1)N1CCOCC1 (configuration not stated) | 9 | 0 | 3 | 12 | 3 | -1
O=C1CC(C(=O)NCc2ccccc2)N=C(N2CCCCC2)N1 (configuration not stated) | 6 | 0 | 1 | 8 | 3 | -2
CCN(CC)CCCC(C)Nc1cc(O)cc2cccnc12 (configuration not stated) | . | . | . | . | . | 138*

Screening results from PubChem.
